Drawing on ChEMBL document CHEMBL3045276, “Synthesis and biological activity of some novel trifluoromethyl-substituted 1,2,4-triazole and bis(1,2,4-triazole) Mannich bases containing piperazine rings” (2010), this text covers inhibition and inhibition of growth for eight compounds.

Each structure is given as a SMILES string.

One may read the inhibition as the share of the control response that was lost under treatment.

Assay type in all cases: functional
Assay [1] deals with Echinochloa crus-galli. As to the kind of experiment: Herbicidal activity against Echinochloa crus-galli (barnyard grass) assessed as inhibition of seedling growth at 100 ug/mL at 28 degC. In a few lines: (§1)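 Ten barnyardgrass seeds placed in cup over glass beads and filter paper holding 5 mL aqueous test solution (emulsified if needed); germinated 65 h at 28 ± 1 °C under light. Mean above-ground seedling height per cup measured; inhibition percentage derived.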

Assay [2] deals with Brassica rapa subsp. oleifera. Description: Herbicidal activity against Brassica rapa subsp. oleifera assessed as inhibition of root growth at 10 ug/mL at 28 degC. In a few lines:
(§2)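 Rape seeds soaked 4 h in distilled water, then 15 per 6 cm dish on filter paper wetted with 2 mL aqueous test solution (emulsified if needed); germinated 65 h at 28 ± 1 °C in darkness. Mean length of 10 roots per dish measured; percentage inhibition calculated against distilled-water check.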

Assay [3] deals with Brassica rapa subsp. oleifera. Description: Herbicidal activity against Brassica rapa subsp. oleifera assessed as inhibition of root growth at 100 ug/mL at 28 degC. The procedure, abridged:
as §2

Assay [4] has as its system Sclerotinia sclerotiorum. Description: Fungicidal activity against Sclerotinia sclerotiorum in cucumber plant two seed leaves stage assessed as control efficacy from disease indices at 500 ug/mL at 18 to 30 degC and above 80%RH relative to control. Particulars: read-out: GI. The procedure, abridged: (§3)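 Cucumber seeds germinated (soaked 2 h in water at 50 °C, kept moist 24 h at 28 °C) and grown in 1:1 vermiculite/peat; two-seed-leaf plants sprayed at 500 μg/mL, then inoculated 2 h later by spraying conidial (C. cassiicola, A. citrullina, P. cubensis), bacterial (P. syringae) or mycelial (S. sclerotiorum) suspension. Held 18-30 °C, >80% RH; four repeats; control efficacy = (CK−PT)/CK×100 from disease indices once untreated plants fully symptomatic.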

In assay [5] the test system is Pseudoperonospora cubensis. Description: Fungicidal activity against Pseudoperonospora cubensis in cucumber plant two seed leaves stage assessed as control efficacy from disease indices at 500 ug/mL at 18 to 30 degC and above 80%RH relative to control. The note with it: read-out: GI. In a few lines: as §3
The test system of assay [6] is Ascochyta. Description: Fungicidal activity against Ascochyta […] in cucumber plant two seed leaves stage assessed as control efficacy from disease indices at 500 ug/mL at 18 to 30 degC and above 80%RH relative to control. Particulars: read-out: GI. The procedure, abridged: as §3
Assay [7] deals with Pseudomonas amygdali pv. lachrymans. Description: Fungicidal activity against Pseudomonas syringae pv. lachrymans in cucumber plant two seed leaves stage assessed as control efficacy from disease indices at 500 ug/mL at 18 to 30 degC and above 80%RH relative to control. The note with it: read-out: GI. The procedure, abridged: as §3
For assay [8], the system named is Corynespora cassiicola. As to the kind of experiment: Fungicidal activity against Corynespora cassiicola in cucumber plant two seed leaves stage assessed as control efficacy from disease indices at 500 ug/mL at 18 to 30 degC and above 80%RH relative to control. The note with it: read-out: GI. In a few lines:
as §3

The subject of assay [9] is Echinochloa crus-galli. Description: Herbicidal activity against Echinochloa crus-galli (barnyard grass) assessed as inhibition of seedling growth at 10 ug/mL at 28 degC. The procedure, abridged:
as §1

With `Cc1cc(C)nc(N2CCN(Cn3nc(C(F)(F)F)n(/N=C/c4ccc(Cl)cc4)c3=S)CC2)n1`, the figures for the inhibition at 100 µg/mL in assay [1] and in assay [3] were 36.6% and 88.5%, respectively. For the same compound, the inhibition at 10 µg/mL in assay [2] amounted to 9.5%; in assay [9], 12.3%. In addition, the inhibition of growth at 500 µg/mL in [4] came to 38%; in [5], 91.6%; in assay [6], 62.8%; in assay [7], 61.5%; in [8] it was 94.4%.
Take `Fc1ccccc1/C=N/n1c(C(F)(F)F)nn(CN2CCN(c3ncccn3)CC2)c1=S`: the figures for the inhibition at 100 µg/mL in [1] and in [3] were 15.3% and 74.5%, respectively. Besides, the inhibition at 10 µg/mL turned out to be 70.8% in [2] and 9.9% in assay [9]. In addition, the inhibition of growth at 500 µg/mL in [4] worked out at 47.3%; in [5] it was 64.9%; in assay [6] it was 61.3%; in assay [7], 45.4%; in [8], 40.3%.
On to `COc1ccc(/C=N/n2c(C(F)(F)F)nn(CN3CCN(Cn4nc(C(F)(F)F)n(/N=C/c5ccc(OC)cc5)c4=S)CC3)c2=S)cc1`, for which the inhibition at 100 µg/mL in assay [1] was found to be 25.5%; in assay [3], 29.5%. In addition, the figures for the inhibition at 10 µg/mL in assay [2] and in [9] were 0% and 5.5%, respectively. For the same compound, the inhibition of growth at 500 µg/mL in [4] was found to be 62%; in assay [5], 84.5%; in assay [6] it was 89.7%; in [7] it was 55.6%; in assay [8] it was 44.1%.
For the compound `FC(F)(F)c1nn(CN2CCN(Cn3nc(C(F)(F)F)n(/N=C/c4ccccc4)c3=S)CC2)c(=S)n1/N=C/c1ccccc1`, the values for the inhibition at 100 µg/mL in assay [1] and in assay [3] were 25.1% and 35.1%, respectively. Moreover, the inhibition at 10 µg/mL amounted to 0% in assay [2] and 16.2% in [9]. The inhibition of growth at 500 µg/mL was determined as 67.6% in assay [4]; 78.9% in assay [5]; 25.6% in assay [6]; 56.4% in assay [7]; 70.9% in assay [8].
For the compound `Cc1cc(C)nc(N2CCN(Cn3nc(C(F)(F)F)n(/N=C/c4ccc(C)c(C)c4)c3=S)CC2)n1`, the inhibition at 100 µg/mL in assay [1] was 8.7%; in assay [3], 20.5%. Also, the inhibition at 10 µg/mL in assay [2] came out at 6%; in assay [9] it was 0%. The inhibition of growth at 500 µg/mL in assay [4] is 48.9%; in assay [5], 67.8%; in assay [6], 82.9%; in assay [7], 59.5%; in assay [8], 85.9%.
`Cc1ccnc(N2CCN(Cn3nc(C(F)(F)F)n(/N=C/c4ccc(Cl)cc4)c3=S)CC2)n1`: the inhibition at 100 µg/mL in assay [1] stood at 96.7%; in assay [3], 68.6%. For the same compound, the inhibition at 10 µg/mL in [2] was found to be 0%; in assay [9], 10.2%. The inhibition of growth at 500 µg/mL in [4] is 70.3%; in assay [5], 91.2%; in assay [6], 61.3%; in assay [7] it was 21.1%; in assay [8], 71.1%.
As for `Cc1ccnc(N2CCN(Cn3nc(C(F)(F)F)n(/N=C/c4ccccc4F)c3=S)CC2)n1`, the inhibition at 100 µg/mL in assay [1] stood at 8%; in assay [3], 24.4%. The inhibition at 10 µg/mL in [2] and in assay [9] was 0% in each case. The inhibition of growth at 500 µg/mL in [4] is 52.2%; in assay [5], 75.5%; in [6], 57.8%; in assay [7] it was 62.3%; in assay [8], -5.3%.
For the compound `Cc1ccnc(N2CCN(Cn3nc(C(F)(F)F)n(/N=C/c4ccc(C)c(C)c4)c3=S)CC2)n1`, the results for the inhibition at 100 µg/mL in [1] and in assay [3] were 27.8% and 11.2%, respectively. The inhibition at 10 µg/mL in assay [2] and in assay [9] was 0% in each case. The inhibition of growth at 500 µg/mL in [4] came out at 51.9%; in assay [5] it was 69.5%; in assay [6] it was 70%; in [7], 22%; in assay [8] it was 38.7%.
